From ChEMBL document CHEMBL5385938 (J Med Chem, 2024)
Active and inactive are the calls of the source. The calls are words filed in the database; no cut-off is given here.

Tests used:
[1] = tested on: T47D; assay: Cytotoxicity against human T47D cells harboring PI3Kalpha H1047R mutant assessed as reduction in cell viability incubated for 72 hrs by CellTiter-Glo 2.0 luminescent cell viability assay; format: functional, cell-based
[2] = tested on: SK-BR-3; assay: Cytotoxicity against human SK-BR-3 cells harboring wildtype PI3Kalpha assessed as reduction in cell viability incubated for 72 hrs by CellTiter-Glo 2.0 luminescent cell viability assay; format: functional, cell-based; details: SK-BR-3, 72 h
[3] = Metabolic stability in pooled human hepatocytes assessed as intrinsic clearance; format: ADME, Liver, Hepatocyte; details: read-out: CLH
[4] = target: T1, Phosphatidylinositol 4,5-bisphosphate 3-kinase catalytic subunit alpha isoform (Homo sapiens, UniProt P42336, H1047R); assay: Inhibition of recombinant N-terminal 6-His tagged full length human PI3Kalpha H1047R mutant using PIP2diC8 and PIP2:PS as substrate incubated for 1 hrs in presence of ATP by fluorescence based plate reader analysis
T1 sequence (P42336 whole entry H1047R, canonical isoform): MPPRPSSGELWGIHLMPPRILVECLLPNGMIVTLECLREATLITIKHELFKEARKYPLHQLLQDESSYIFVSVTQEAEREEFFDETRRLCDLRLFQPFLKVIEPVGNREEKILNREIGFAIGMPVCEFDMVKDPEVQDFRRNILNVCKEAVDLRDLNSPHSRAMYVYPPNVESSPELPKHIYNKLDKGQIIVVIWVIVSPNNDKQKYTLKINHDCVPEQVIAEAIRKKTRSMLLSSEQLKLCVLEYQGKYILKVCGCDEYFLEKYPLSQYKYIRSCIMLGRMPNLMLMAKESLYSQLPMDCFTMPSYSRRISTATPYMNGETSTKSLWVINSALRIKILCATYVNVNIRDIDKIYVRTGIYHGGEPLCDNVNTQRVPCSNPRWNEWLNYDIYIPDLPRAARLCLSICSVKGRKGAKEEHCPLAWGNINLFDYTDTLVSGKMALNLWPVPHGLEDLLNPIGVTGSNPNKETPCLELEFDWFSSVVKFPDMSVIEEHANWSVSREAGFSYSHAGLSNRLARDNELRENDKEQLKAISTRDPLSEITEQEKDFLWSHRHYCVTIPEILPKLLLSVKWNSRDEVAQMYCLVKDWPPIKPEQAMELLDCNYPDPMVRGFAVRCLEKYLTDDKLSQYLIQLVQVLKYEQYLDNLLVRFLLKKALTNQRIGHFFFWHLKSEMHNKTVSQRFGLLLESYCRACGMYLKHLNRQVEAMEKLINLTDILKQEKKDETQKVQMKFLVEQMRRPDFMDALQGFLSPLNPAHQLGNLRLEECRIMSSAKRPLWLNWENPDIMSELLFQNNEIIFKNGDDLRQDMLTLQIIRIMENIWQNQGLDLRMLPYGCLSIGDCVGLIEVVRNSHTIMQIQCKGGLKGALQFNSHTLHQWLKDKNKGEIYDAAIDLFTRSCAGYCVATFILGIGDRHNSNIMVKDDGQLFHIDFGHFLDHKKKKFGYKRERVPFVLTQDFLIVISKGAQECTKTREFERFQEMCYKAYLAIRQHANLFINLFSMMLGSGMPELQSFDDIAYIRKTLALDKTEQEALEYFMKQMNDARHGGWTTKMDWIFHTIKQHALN

[5] = organism: Homo sapiens; assay: Selectivity ratio of IC50 for inhibition of recombinant N-terminal 6-His tagged full length human wildtype PI3Kalpha to IC50 for inhibition of recombinant N-terminal 6-His tagged full length human PI3Kalpha H1047R mutant
[6] = Selectivity ratio of IC50 for cytotoxicity against human SK-BR-3 cells harboring wild type PI3Kalpha to IC50 for cytotoxicity against human T47D cells harboring PI3Kalpha H1047R mutant; format: functional
[7] = Volume of distribution at steady state in CD-1 mouse at 100 mg/kg, po or 3 mg/kg, iv measured upto 24 hrs; format: ADME, organism-based; details: in vivo
[8] = Half-life in CD-1 mouse at 3 mg/kg, iv measured upto 24 hrs; format: ADME, organism-based; details: in vivo
[9] = Volume of distribution at steady state in Sprague-Dawley rat at 100 mg/kg, po or 3 mg/kg, iv measured upto 24 hrs; format: ADME, organism-based; details: in vivo
[10] = Half-life in Sprague-Dawley rat at 3 mg/kg, iv measured upto 24 hrs; format: ADME, organism-based; details: in vivo
[11] = Oral bioavailability in Sprague-Dawley rat at 100 mg/kg measured upto 24 hrs; format: ADME, organism-based; details: in vivo
[12] = Oral bioavailability in CD-1 mouse at 100 mg/kg measured upto 24 hrs; format: ADME, organism-based; details: in vivo
[13] = Volume of distribution at steady state in Beagle dog at 10 mg/kg, po or 2 mg/kg, iv measured upto 24 hrs; format: ADME, organism-based, Canis lupus familiaris; details: in vivo
[14] = Half-life in Beagle dog at 2 mg/kg, iv measured upto 24 hrs; format: ADME, organism-based, Canis lupus familiaris; details: in vivo
[15] = Oral bioavailability in Beagle dog at 10 mg/kg measured upto 24 hrs; format: ADME, organism-based, Canis lupus familiaris; details: in vivo
[16] = tested on: HCC1954; assay: Antitumor activity against ER-/HER2+ human HCC1954 cells harboring endogenous PI3Kalpha H1047R mutant xenografted in NOD.CB17-Prkdcscid/NCrCr mouse assessed as tumor growth inhibition at 100 mg/kg, ip administered once a day for 14 days relative to control; format: functional; details: HCC1954, 336 h, time 14 day, read-out: TGI
Procedure, shortened: (§1)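 HCC1954 xenograft mice (ER-/HER2+ breast line, endogenous PI3Kα H1047R) were dosed IP for 14 days, at 100 mg/kg qd or 80 mg/kg b.i.d. Read-out was tumor growth inhibition or regression (%).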

[17] = tested on: HCC1954; assay: Antitumor activity against ER-/HER2+ human HCC1954 cells harboring endogenous PI3Kalpha H1047R mutant xenografted in NOD.CB17-Prkdcscid/NCrCr mouse assessed as tumor regression at 80 mg/kg, ip administered twice daily for 14 days relative to control; format: functional; details: time 14 day; procedure, shortened: as §1
[18] = In vivo inhibition of AKT phosphorylation in NOD.CB17-Prkdcscid/NCrCr mouse xenografted with ER-/HER+ human HCC1954 cells harboring PI3Kalpha H1047R mutant at 60 mg/kg, ip administered as single dose and measured after 8 hrs by immunoblotting analysis relative to control; format: functional
Procedure, shortened: (§2)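 HCC1954 tumor-bearing mice received a single IP dose of 60 or 120 mg/kg. Tumor pAKT modulation was measured at 1 h and 8 h post dose, relative to control.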

[19] = In vivo inhibition of AKT phosphorylation in NOD.CB17-Prkdcscid/NCrCr mouse xenografted with ER-/HER+ human HCC1954 cells harboring PI3Kalpha H1047R mutant at 120 mg/kg, ip administered as single dose and measured after 8 hrs by immunoblotting analysis relative to control; format: functional; procedure, shortened: as §2
[20] = Drug uptake in NOD.CB17-Prkdcscid/NCrCr mouse xenografted with ER-/HER+ human HCC1954 cells harboring PI3Kalpha H1047R mutant at 60 to 120 mg/kg, ip administered as single dose and measured upto 8 hrs; format: ADME, organism-based; details: in vivo, dose 60-120 mg/kg
[21] = tested on: Mus musculus; assay: In vivo inhibition of AKT phosphorylation in NOD.CB17-Prkdcscid/NCrCr mouse xenografted with ER-/HER+ human HCC1954 cells harboring PI3Kalpha H1047R mutant at 100 to 300 mg/kg, po measured upto 8 hrs by immunoblotting analysis; format: functional, organism-based; details: dose 100-300 mg/kg
[22] = target: T1, Phosphatidylinositol 4,5-bisphosphate 3-kinase catalytic subunit alpha isoform; assay: Inhibition of PI3Kalpha H1047R mutant (unknown origin) using PI(4,5)P2:PS as substrate incubated in presence of ATP by ADP-Glo assay
[23] = target: T1, Phosphatidylinositol 4,5-bisphosphate 3-kinase catalytic subunit alpha isoform

Row | Structure (SMILES) | IC50 [1] [nM] | IC50 [2] [nM] | CLint scaled [3] [mL/min/kg] | other results
1 | Cc1cc([C@@H](C)Nc2cscc2C(=O)O)c2nc(N3CCC(F)(F)CC3)c(C#N)c(=O)n2c1 | 183 |  |  | 
2 | Cc1cc([C@@H](C)Nc2ccccc2C(=O)O)c2nc(C3CCC(F)(F)CC3)c(C#N)c(=O)n2c1 | 246 | > 10000 | 12 | 
3 | Cc1cc([C@@H](C)Nc2ccccc2C(=O)O)c2nc(N3CCCC3)c(C#N)c(=O)n2c1 | 135 | > 10000 | 78 | 
4 | Cc1cc([C@@H](C)Nc2ccccc2C(=O)O)c2oc(N3CCCCC3)cc(=O)c2c1 |  |  |  | IC50 [4]: < 500 nM; Ratio IC50 [5]: 13.5
5 | Cc1cc([C@@H](C)Nc2ccccc2C(=O)O)c2nc(N3CCCCC3)c(C)c(=O)n2c1 | 120 | > 10000 | 340 | Ratio IC50 [6]: 83
6 | Cc1cc([C@@H](C)Nc2ccc(Cl)nc2C(=O)O)c2nc(N3CCC(F)(F)CC3)c(C#N)c(=O)n2c1 | 304 |  |  | 
7 | Cc1cc([C@@H](C)Nc2ccccc2C(=O)O)c2nc(N3CC4(C3)CC(F)(F)C4)c(C#N)c(=O)n2c1 | > 10000 | > 10000 | 118 | 
8 | Cc1cc([C@@H](C)Nc2ccccc2C(=O)O)c2nc(N3CCC(F)(F)CC3)c(C#N)c(=O)n2c1 | 48 | 8970 | 29 | Vdss [7]: 13.6 L/kg; t1/2 [8]: 2 h; Vdss [9]: 4.8 L/kg; t1/2 [10]: 3.5 h; F [11]: 57%; F [12]: 48%; Vdss [13]: 1.5 L/kg; t1/2 [14]: 0.7 h; F [15]: 7%; inhibition in vivo at 100 mg/kg [16]: 88%; Activity [17]: -34%; inhibition in vivo at 60 mg/kg [18]: 42%; inhibition in vivo at 120 mg/kg [19]: 81%; Drug uptake [20]: Active; inhibition [21]: inactive; IC50 [22]: 73 nM
9 | Cc1cc([C@@H](C)Nc2cccc(F)c2C(=O)O)c2nc(N3CCC(F)(F)CC3)c(C#N)c(=O)n2c1 | 566 |  |  | 
10 | Cc1cc([C@@H](C)Nc2ccccc2C(=O)O)c2nc(N3CCCCC3)c(F)c(=O)n2c1 |  |  | 862 | 
11 | Cc1cc([C@@H](C)Nc2nccnc2C(=O)O)c2nc(N3CCC(F)(F)CC3)c(C#N)c(=O)n2c1 | 3720 |  |  | 
12 | Cc1cc([C@@H](C)Nc2ccccc2C(=O)O)c2nc(N3CCS(=O)(=O)CC3)c(C#N)c(=O)n2c1 | > 10000 | > 10000 | 5 | 
13 | Cc1ccccc1C1NC(=O)c2cc(NC3COC3)cc(NC(=O)c3csc4ccccc34)c21 (centres undefined) |  |  |  | IC50 [23]: ≤ 100 nM
14 | Cc1cc(C(C)Nc2ccccc2C(=O)O)c2nc(N3CCCCC3)ncc2c1 (centres undefined) | > 10000 | > 10000 |  | 
15 | Cc1cc([C@@H](C)Nc2ccc(Cl)cc2C(=O)O)c2nc(N3CCC(F)(F)CC3)c(C#N)c(=O)n2c1 | 627 |  |  | 
16 | Cc1cc([C@@H](C)Nc2ccccc2C(=O)O)c2nc(N3CC(F)(F)C3)c(C#N)c(=O)n2c1 | 56 | > 10000 | 24 | 
17 | Cc1cc([C@@H](C)Nc2ccccc2C(=O)O)c2nc(N3CCC(C)(C)CC3)c(C#N)c(=O)n2c1 | 151 | > 10000 | 76 | 
18 | Cc1cc([C@@H](C)Nc2ccccc2C(=O)O)c2oc(N3CCC(C)(C)CC3)c(C)c(=O)c2c1 | 160 | 9080 |  | Ratio IC50 [6]: 57
19 | Cc1cc(C(C)Nc2ccccc2C(=O)O)c2nc(N3CCC(C)(C)CC3)n(C)c(=O)c2c1 (centres undefined) | 6240 | > 10000 |  | Ratio IC50 [6]: 2
20 | Cc1cc([C@@H](C)Nc2ccccc2C(=O)O)c2nc(N3CCCCC3)c(C#N)c(=O)n2c1 | 86 | 9940 | 79 | 
21 | Cc1cc([C@@H](C)Nc2ccccc2C(=O)O)c2nc(N3CCCCC3)cc(=O)n2c1 | 1110 | > 10000 | 181 | Ratio IC50 [6]: 9; IC50 [22]: 411 nM
22 | Cc1cc([C@@H](C)Nc2ccccc2C(=O)O)c2nc(N3CC4CC(C3)C4(F)F)c(C#N)c(=O)n2c1 | 71 | > 10000 | 39 | 
